Screens: PubChem BioAssay, several laboratories
rCAG binder-1 – binders of r(CAG) RNA repeats, primary screen, biochemical, fluorescence | r(CAG) RNA repeat, TO-PRO-1 dye displacement fluorescence | inhibition, % at 3 µM | 370,000 compounds, 1.3% hits | AID 651821, 2012;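 active = inhibition above the plate cutoff, the mean of all test compounds on that plate plus 3 SD, cut at about 35% in these data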;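 note: 0% = DMSO alone and 100% = 100 µM mitoxantrone as full dye displacement; higher means more dye released from RNA so lower well fluorescence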
PG9 binder – binders of HIV-1 gp120 antibody PG9, primary screen, biochemical, TR-FRET; 360,000 compounds, 0.43% hits; inhibition, % at 6.7 µM; TR-FRET gp120-PG9 antibody binding; HIV-1 gp120 / PG9 antibody interaction; AID 624416, 2012; in the data active = inhibition above about 8.5%
NR2E3 ag-1 – inhibitors of NR2E3-RetCOR corepressor binding, primary screen, NR2E3 agonist project, biochemical, TR-FRET, GST-NR2E3, biotin-RetCOR; 1536-well; inhibition of corepressor binding, % at 4.78 µM; 320,000 compounds, 0.12% hits;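 active = percent inhibition above the cutoff of mean plus 3 SD of all tested compounds, set per screening campaign, cut at about 20% in these data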;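 note: 0% = DMSO wells and 100% = biotin wells as full block of FRET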
Target sequence (Q9Y5X4 whole entry, looked up): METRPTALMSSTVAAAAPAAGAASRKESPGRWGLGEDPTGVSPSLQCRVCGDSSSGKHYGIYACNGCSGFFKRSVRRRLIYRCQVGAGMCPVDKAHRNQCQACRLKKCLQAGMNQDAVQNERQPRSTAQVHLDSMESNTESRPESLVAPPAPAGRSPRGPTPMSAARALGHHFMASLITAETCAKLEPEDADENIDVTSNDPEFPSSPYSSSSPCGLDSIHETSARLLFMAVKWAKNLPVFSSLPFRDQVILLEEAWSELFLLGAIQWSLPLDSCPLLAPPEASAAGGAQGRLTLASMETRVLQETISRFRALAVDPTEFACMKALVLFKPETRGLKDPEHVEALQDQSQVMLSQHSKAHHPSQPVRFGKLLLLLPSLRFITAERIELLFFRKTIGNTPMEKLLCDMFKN
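system = GST-tagged NR2E3 plus biotinylated RetCOR corepressor | input = 1.35 nM GST-NR2E3 | also added = 7 nM biotin-RetCOR | schedule = 5 h incubation at 4 °C | measured by = TR-FRET with europium anti-GST and streptavidin-D2, 340 nm excitation | read-out = percent loss of FRET ratio relative to control wells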
NR2E3 ag-2 – NR2E3 agonists in two-hybrid cells, primary screen, cell-based, luminescence, CHO-S, Gal4-NCOR/VP16-NR2E3. luciferase. inhibition of corepressor binding, % at 3.98 µM. 360,000 compounds, 0.35% hits;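 active = inhibition above the mean of all tested compounds plus 3 SD, cut at about 70% in these data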;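 note: 0% = DMSO with NR2E3 transfected cells and 100% = cells lacking NR2E3 construct; higher means lower luciferase signal from less NR2E3 corepressor binding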
NR1D1 modulator – modulators of Rev-erb alpha DNA binding, primary screen, biochemical, FITC-DNA, fluorescence polarization, uHTS; 370,000 compounds, 0.79% hits; activity, % at 10 µM; Rev-erbα–FITC-DNA binding, 90 min; Nuclear receptor subfamily 1 group D member 1 (Homo sapiens), P20393; AID 1259318, 2017;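 active = activity above about 14%, limit read from the data; passing the limit was not always enough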;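 note: 0% = DMSO wells with 35 nM protein and 100% = DMSO wells with 750 nM protein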
rCAG bind conf – small molecules binding CAG repeat RNA – biochemical, fluorescence, confirmation | 4,300 compounds, 70% hits | AID 652065, 2013 | inhibition, % at 3 µM | shares compounds with rCAG binder-1 | r(CAG) RNA repeat, TO-PRO-1 dye displacement fluorescence;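 active = inhibition above a per-plate cutoff, the mean inhibition of sample wells plus 3 SD, cut at about 35% in these data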;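 note: loss of TO-PRO-1 fluorescence as compound displaces dye from 1x1 AA loop RNA; 0% = DMSO only wells and 100% = 100 µM mitoxantrone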
dCAG dye counter – displacement of TO-PRO-1 from CAG DNA duplex, counter-screen for rCAG RNA repeat binder project, biochemical, fluorescence, TO-PRO-1 dye, d(CAG) DNA oligo. inhibition, % at 3 µM. d(CAG) DNA oligo TO-PRO-1 dye displacement. AID 652068, 2013. 4,300 compounds, 94% hits. shares compounds with rCAG binder-1;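 active = inhibition above its plate's cutoff, the mean test-well inhibition plus 3 SD, cut at about 4.8% in these data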;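 note: 0% = DNA dye mix with DMSO and 100% = 100 µM mitoxantrone; hits displace the dye from DNA and so lower well fluorescence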
DNA CAG DR – inhibitors of DNA CAG/GTC TO-PRO-1 complex, dose response, counter-screen for rCAG RNA repeat binder project, biochemical, fluorescence, TO-PRO-1 dye; shares compounds with rCAG binder-1; DNA CAG/GTC duplex TO-PRO-1 dye displacement fluorescence; IC50, µM; 250 compounds, 20% hits; AID 686960, 2013; in the data active = IC50 below about 10 µM
dCAG DNA bind – TO-PRO-1 dye complex inhibitors on d(CAG) DNA, dose response, counter-screen, biochemical, fluorescence, late stage; shares compounds with rCAG binder-1; d(CAG) DNA duplex TO-PRO-1 dye displacement; IC50, µM; 30 compounds, 80% hits; AID 720649, 2013
rCAG binder-2 – molecules binding r(CAG) RNA repeats, late stage dose response, late-stage follow-up, biochemical, fluorescence, dose response, powder samples; shares compounds with rCAG binder-1; r(CAG) RNA TO-PRO-1 dye displacement; IC50, µM; 30 compounds, 100% hits; AID 720651, 2013
* = called active by the depositor; i = inactive; . = no result shown. This is a sample that favours compounds with a hit; in the whole collection about 2.6% have one here. Unless noted, the rule behind the calls is not given here.

SMILES | rCAG binder-1 | PG9 binder | NR2E3 ag-1 | NR2E3 ag-2 | NR1D1 modulator | rCAG bind conf | dCAG dye counter | others
COc1ccc(/C=N/NC(=O)c2nn(-c3ccc(Cl)cc3)c(=O)c3c(N)scc23)cc1 | 42* | -3 | -2 | 15 | -1 | 27 | 18*
C[C@H]1[C@@H]2C[C@@]3(O[C@H](c4ccccn4)N=C3C[C@@H]1c1ccccc1)N(Cc1ccncc1)C2=O | 2 | 0 | . | . | -2 | . | .
CC(=O)c1c(C)[nH]c(C(=O)OCc2ccccc2)c1C | -4 | -1 | 1 | -74 | -4 | . | .
CCN(C(=O)COC(=O)CCOc1cc(C)ccc1C)c1c(N)n(Cc2ccccc2)c(=O)[nH]c1=O | -2 | -1 | . | -12 | 7 | . | .
Cc1c(O)nc(SCC(=O)Nc2ccc3c4c(cccc24)CC3)n(-c2ccccc2)c1=O | 39* | 0 | 0 | -13 | 8 | 25 | 9.2*
CC(C)(C)OC(=O)N1O[C@H]2C=C[C@@H]1C2 | 1 | 0 | . | . | 5 | . | .
Cc1ccc(Nc2nnc(SCC(=O)NC(Cc3c[nH]c4ccccc34)C(=O)O)s2)cc1 (stereo not given) | 38* | -1 | -2 | -20 | 2 | 28 | 8.6*
C=CCOc1cccc(C2C(C(=O)c3cccs3)=C(O)C(=O)N2Cc2cccnc2)c1 (stereo not given) | 6 | 7 | 2 | 4 | -1 | . | .
CCCCNC(=O)c1onc(CSc2cccc(Cl)c2)c1C(=O)O | 33 | -2 | -1 | -4 | -1 | . | .
CCc1nnc(NS(=O)(=O)c2ccc(NC(=O)COc3ccc4ccccc4c3)cc2)s1 | 30 | -1 | 6 | 12 | -1 | . | .
CCCSc1nc(O)c(C(c2ccc(OC)c(O)c2)c2c(O)nc(SCCC)n(C)c2=O)c(=O)n1C | 46* | 0 | 1 | 1 | -3 | 40* | 13*
CC1=C(C(=O)N2CCOCC2)CC(CC(=O)NC2CC2)C(=O)N1Cc1ccc(F)cc1 (stereo not given) | 1 | -1 | . | -2 | -1 | . | .
CCCc1cc(=O)[nH]c(SCC(=O)Nc2cc(S(=O)(=O)N3CCCCC3)ccc2Cl)n1 | 41* | -1 | . | 23 | -10 | 35* | 11*
CC(C)(C)c1ccc(CC(=O)N2CCC2(C)C(=O)NS(=O)(=O)c2cccc(C#N)c2)cc1 (stereo not given) | 30 | 1 | . | -17 | 1 | . | .
COc1ccc(-c2cc(=O)oc3cc(OC(C)C(=O)NC(Cc4c[nH]c5ccc(O)cc45)C(=O)O)ccc23)cc1 (stereo not given) | 44* | 1 | -3 | 0 | 1 | 43* | 13*
OC[C@H]1O[C@H](O)C[C@@H](O)[C@@H]1O | . | . | . | . | 4 | . | .
CCOc1ccc(N=C2SC(C(=O)Nc3ccccc3C#N)C(N)=C2C(=O)Nc2ccc(Cl)cc2)cc1 (stereo not given) | 39* | -1 | 5 | 2 | -1 | 28 | 17*
CC(/C=C1\SC(=S)N(NC(=O)c2cccc(O)c2)C1=O)=C\c1ccccc1 | 40* | 0 | 2 | -18 | -2 | 26 | 12*
O=C(Cc1cccs1)NCc1ccccc1Br | 1 | -1 | 6 | -101 | 5 | . | .
CCCSC1=N/C(=C\c2ccc([N+](=O)[O-])o2)C(=O)S1 | 40* | -5 | . | -49 | -34 | 47* | 20* | DNA CAG DR=>30
Cc1noc(C)c1NC(=O)N(C)C[C@@H]1Oc2ccc(NC(=O)CCC(F)(F)F)cc2CC(=O)N([C@@H](C)CO)C[C@@H]1C | -2 | 0 | . | -11 | 2 | . | .
COc1ccc(C(=O)OCC(=O)Nc2ncc([N+](=O)[O-])s2)cc1OC | 52* | -1 | 4 | -23 | -15 | 74* | 41*
Cc1ccc(NS(=O)(=O)c2ccc3[nH]c(=O)c(=O)[nH]c3c2)cc1Cl | 13 | 0 | -1 | -53 | -7 | . | .
CCCS(=O)(=O)c1c(S(=O)(=O)CCC)c2c(N)cccn2c1C(=O)c1ccc(F)cc1 | 45* | 1 | 3 | 3 | 5 | 21 | 10*
CCn1c(C)nc2cc(C(=O)NNC(=S)Nc3ccc(Cl)cc3Cl)ccc21 | 58* | -2 | 0 | -12 | -3 | 49* | 16*
SMILES | rCAG binder-1 | PG9 binder | NR2E3 ag-1 | NR2E3 ag-2 | NR1D1 modulator | rCAG bind conf | dCAG dye counter | others
C[C@H](CO)N1C[C@H](C)[C@@H](CN(C)C(=O)Nc2ccc(-c3cccs3)cc2)OCc2cn(nn2)CCCC1=O | 10 | 1 | . | . | -2 | . | .
COc1ccccc1CNC(=O)COC(=O)COc1ccccc1F | 3 | 1 | 1 | 24 | -1 | . | .
O=C(CS(=O)(=O)c1ccccc1)Nc1ccc(S(=O)(=O)Nc2ncccn2)cc1 | -1 | 0 | 1 | -32 | 3 | . | .
CCOC(=O)CC(=O)CSc1nc2c(sc(=S)n2-c2ccc(C)c(C)c2)c(=O)[nH]1 | 70* | -3 | -1 | -14 | 4 | 63* | 23*
O=C(CCN1C(=O)/C(=C\C=C\c2ccccc2)SC1=S)Nc1ccc(C(=O)O)cc1 | 46* | -2 | 5 | -5 | -3 | 78* | 43*
Cn1nc([N+](=O)[O-])c(C(C#N)c2ccccn2)c(Cl)c1=O (stereo not given) | 5 | -1 | -1 | -2 | 2 | . | .
N#Cc1c(SCC(=O)Nc2nc3ccccc3s2)sc2c(O)cc(=O)[nH]c12 | 63* | 0 | 4 | -31 | -19 | 60* | 26* | DNA CAG DR=9.3*
Cc1csc(NS(=O)(=O)c2cccc([N+](=O)[O-])c2)n1 | 2 | -2 | 6 | 22 | -5 | . | .
